Laboratory results published in ChEMBL document CHEMBL1123793, “Analysis of structure-activity relationships in renin substrate analogue inhibitory peptides” (J Med Chem, 1987).
*1 amine or outer side, *2 acyl side, *3 side chain or, on linkers, in order; H or OH if unused. Where a SMILES comes first, the peptide text is derived from it. [ ]: non-standard residue; d: D form. The star is where a group is joined. X2 = CC[C@H](C)[C@H](N*)C(=O)NC(=O)[C@@H](N)Cc1ccccc1; Sta = CC(C)C[C@H](N)[C@@H](O)CC(=O)O; X1 = CC(C)CC(N[*:1])C(O)CC(=O)[*:2]; hhPhe = N[C@@H](CCCc1ccccc1)C(=O)O; X3 = CC(=O)[C@H](CCCCN)N*; Orn = NCCC[C@H](N)C(=O)O; Nva = CCC[C@H](N)C(=O)O; For = O=C*

Experiments:
Renin [1] = molecular target: T1, Renin (Homo sapiens, UniProt P00797); assay: Inhibitory activity against human plasma renin; format: cell-free
T1 sequence (P00797 whole entry): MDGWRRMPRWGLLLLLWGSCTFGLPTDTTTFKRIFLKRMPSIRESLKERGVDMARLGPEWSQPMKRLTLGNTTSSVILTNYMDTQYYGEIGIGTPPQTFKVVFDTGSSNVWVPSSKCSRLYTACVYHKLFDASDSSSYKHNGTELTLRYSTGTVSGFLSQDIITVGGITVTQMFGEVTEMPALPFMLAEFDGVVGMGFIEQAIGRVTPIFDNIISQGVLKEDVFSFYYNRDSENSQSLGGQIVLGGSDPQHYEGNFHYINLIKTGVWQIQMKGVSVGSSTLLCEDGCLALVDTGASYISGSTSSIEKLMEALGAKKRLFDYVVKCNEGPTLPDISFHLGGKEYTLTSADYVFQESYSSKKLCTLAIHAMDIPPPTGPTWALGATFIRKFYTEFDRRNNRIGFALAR
Procedure, shortened: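 Pooled human plasma from about 500 hypertensive patients, collected by renal vein catheterization into chilled EDTA, trypsin-activated. PMSF 5 mM, 8-hydroxyquinoline sulfate 3 mM and a further 5 mM EDTA were added, giving about 10 ng AI mL⁻¹ h⁻¹. Plasma at pH 7.4 with serial peptide dilutions was incubated 1 h at 37 °C against a 0 °C blank, quenched at pH 8.5, and angiotensin I was measured by RIA.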

Renin [2] = molecular target: T2, Renin (Rattus norvegicus, UniProt P08424); assay: Inhibitory potency on plasma renin obtained from Sprague-Dawley rats; format: cell-free
T2 sequence (P08424 whole entry): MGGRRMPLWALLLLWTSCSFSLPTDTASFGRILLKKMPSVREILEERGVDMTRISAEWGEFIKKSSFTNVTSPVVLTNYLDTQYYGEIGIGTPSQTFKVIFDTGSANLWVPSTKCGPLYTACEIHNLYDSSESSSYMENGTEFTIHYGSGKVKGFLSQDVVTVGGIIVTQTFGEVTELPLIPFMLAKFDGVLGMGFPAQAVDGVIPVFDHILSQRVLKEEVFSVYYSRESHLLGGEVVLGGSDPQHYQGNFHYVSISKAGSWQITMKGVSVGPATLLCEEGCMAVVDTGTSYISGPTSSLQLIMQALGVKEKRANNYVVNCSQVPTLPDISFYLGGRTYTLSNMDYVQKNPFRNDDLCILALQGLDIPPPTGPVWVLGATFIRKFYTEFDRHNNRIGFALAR
Procedure, shortened: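 Dog, rabbit or rat plasma was collected into 5 mM EDTA at 0 °C, spun at 4 °C, then given PMSF 5 mM and 8-hydroxyquinoline sulfate 3 mM. Plasma at pH 7.4 with serial inhibitor dilutions was incubated 1 h at 37 °C, with a 0 °C blank. The reaction was quenched at pH 8.5, and angiotensin I was measured by RIA with ¹²⁵I tracer in anti-AI-coated tubes. The ratio is species IC50 divided by human IC50.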

Molecule	IC50 (Renin [1])	IC50 (Renin [2])
CC(C)[C@H](NC(=O)[C@@H](CCCc1ccccc1)NC(=O)[C@H](Cc1c[nH]cn1)NC(=O)[C@H](Cc1ccccc1)NC(=O)[C@@H]1CCCN1C(=O)[C@H](Cc1c[nH]cn1)NC(=O)[C@@H]1CCCN1)C(=O)N[C@@H](Cc1ccc(O)cc1)C(=O)N[C@@H](CCCCN)C(N)=O	0.027 µM	–
CC[C@H](C)[C@H](NC(=O)CC(O)C(CC(C)C)NC(=O)[C@@H](N)Cc1ccccc1)C(=O)NC(=O)[C@@H](N)Cc1ccccc1 (stereo partly drawn)	> 100 µM	–
CC[C@H](C)[C@H](NC(=O)CC(O)C(CC(C)C)NC(=O)[C@H](Cc1ccccc1)NC(=O)[C@H](Cc1ccccc1)NC(=O)[C@@H]1CCCN1)C(=O)NC(=O)[C@@H](N)Cc1ccccc1 (stereo partly drawn)	0.43 µM	–
CC(C)CC(NC(=O)[C@H](Cc1c[nH]cn1)NC(=O)[C@H](Cc1ccccc1)NC(=O)[C@@H]1CCCN1)C(O)CC(N)=O (stereo partly drawn)	68 µM	–
CC(C)[C@H](NC(=O)[C@H](Cc1ccccc1)NC[C@H](Cc1ccccc1)NC(=O)[C@H](Cc1cnc[nH]1)NC(=O)[C@H](Cc1ccccc1)NC(=O)[C@@H]1CCCN1C(=O)[C@H](N)Cc1cnc[nH]1)C(=O)N[C@@H](Cc1ccc(O)cc1)C(=O)O	0.58 µM	–
CC[C@H](C)[C@H](NC(=O)CC(O)C(CC(C)C)NC(=O)[C@H](Cc1cnc[nH]1)NC(=O)[C@H](Cc1ccccc1)NC(=O)[C@@H]1CCCN1C(C)=O)C(=O)N[C@@H](Cc1cnc[nH]1)C(=O)N[C@@H](CCCCN)C(=O)O (stereo partly drawn) (Ac-PFH[X1]IHK-OH)	0.04 µM	–
CC(C)CC(NC(=O)[C@H](Cc1cnc[nH]1)NC(=O)[C@H](Cc1ccccc1)NC(=O)[C@@H]1CCCN1C(=O)[C@@H](N)Cc1cnc[nH]1)C(O)CC(=O)N[C@H](C(=O)N[C@@H](Cc1ccc(O)cc1)C(=O)N[C@@H](CCCCN)C(=O)O)C(C)C (stereo partly drawn) (H-HPFH[X1]VYK-OH)	0.4 µM	–
CC[C@H](C)[C@H](NC(=O)CC(O)C(CC(C)C)NC(=O)[C@H](Cc1c[nH]cn1)NC(=O)[C@H](Cc1ccccc1)NC(=O)[C@@H]1CCCN1)C(=O)N[C@@H](Cc1c[nH]cn1)C(=O)N[C@@H](CCCCN)C(=O)O (stereo partly drawn) (H-PFH[X1]IHK-OH)	0.9 µM	–
CC(C)C[C@H](NC(=O)[C@H](Cc1c[nH]cn1)NC(=O)[C@H](Cc1ccccc1)NC(=O)[C@@H]1CCCN1C(=O)[C@H](Cc1c[nH]cn1)NC(=O)[C@@H]1CCCN1)[C@@H](O)CC(N)=O (H-PHPFH[Sta]-NH2)	0.9 µM	–
CC[C@H](C)[C@H](NC(=O)[C@H](CCCc1ccccc1)NC(=O)[C@H](Cc1cnc[nH]1)NC(=O)[C@H](Cc1ccccc1)NC(=O)[C@@H]1CCCN1C(=O)[C@H](Cc1cnc[nH]1)NC(=O)[C@@H]1CCCN1)C(=O)N[C@@H](Cc1cnc[nH]1)C(=O)N[C@@H](CCCCN)C(C)=O (H-PHPFH[hhPhe]IH-X3)	0.03 µM	–
CC[C@H](C)[C@H](NC(=O)[C@H](CCCc1ccccc1)NC(=O)[C@H](CCCCN)NC(=O)[C@H](Cc1ccccc1)NC(=O)[C@@H]1CCCN1C(=O)[C@H](Cc1c[nH]cn1)NC(=O)[C@@H]1CCCN1)C(=O)N[C@@H](Cc1ccccc1)C(N)=O (H-PHPFK[hhPhe]IF-NH2)	3.9 µM	–
CC[C@H](C)[C@H](NC(=O)CC(O)C(CC(C)C)NC(=O)[C@H](Cc1cnc[nH]1)NC(=O)[C@H](Cc1ccccc1)NC(=O)[C@@H]1CCCN1C(=O)[C@H](Cc1cn(C=O)c2ccccc12)NC(=O)[C@@H]1CCCN1)C(=O)N[C@@H](Cc1cn(C=O)c2ccccc12)C(N)=O (stereo partly drawn) (H-PW(For)PFH[X1]IW(For)-NH2)	0.016 µM	–
CC[C@H](C)[C@H](NC(=O)[C@H](CCCc1ccccc1)NC(=O)[C@H](Cc1c[nH]cn1)NC(=O)[C@H](Cc1cn(C=O)c2ccccc12)NC(=O)[C@@H]1CCCN1C(=O)[C@H](Cc1cn(C=O)c2ccccc12)NC(=O)[C@@H]1CCCN1)C(=O)N[C@@H](Cc1ccccc1)C(N)=O (H-PW(For)PW(For)H[hhPhe]IF-NH2)	0.03 µM	–
H-PHPFHFFFVYK-OH [RIP]	5.2 µM	–

Next, values leading:

IC50 (Renin [1])	IC50 (Renin [2])	Molecule
0.22 µM	–	CC[C@H](C)[C@H](NC(=O)CC(O)C(CC(C)C)NC(=O)[C@H](Cc1cnc[nH]1)NC(=O)[C@H](Cc1ccccc1)NC(=O)[C@@H]1CCCN1)C(=O)NC(=O)[C@@H](N)Cc1ccccc1 (stereo partly drawn)
0.046 µM	–	CC[C@H](C)[C@H](NC(=O)[C@H](CCCc1ccccc1)NC(=O)[C@H](Cc1cnc[nH]1)NC(=O)[C@H](Cc1ccccc1)NC(=O)[C@@H]1CCCN1C(C)=O)C(=O)N[C@@H](Cc1cnc[nH]1)C(=O)N[C@@H](CCCCN)C(C)=O (Ac-PFH[hhPhe]IH-X3)
0.02 µM	–	CC[C@H](C)[C@H](NC(=O)CC(O)C(CC(C)C)NC(=O)[C@H](Cc1cnc[nH]1)NC(=O)[C@H](Cc1ccccc1)NC(=O)[C@@H]1CCCN1C(=O)[C@H](Cc1cnc[nH]1)NC(=O)[C@@H]1CCCN1C(C)=O)C(=O)N[C@@H](Cc1cnc[nH]1)C(=O)N[C@@H](CCCCN)C(=O)O (stereo partly drawn) (Ac-PHPFH[X1]IHK-OH)
100 µM	–	CC(C)[C@H](NC(=O)[C@H](CCCN)NC(=O)[C@H](Cc1c[nH]cn1)NC(=O)[C@H](Cc1ccccc1)NC(=O)[C@@H]1CCCN1)C(=O)N[C@@H](Cc1ccc(O)cc1)C(=O)N[C@@H](CCCCN)C(N)=O (H-PFH[Orn]VYK-NH2)
0.03 µM	–	CC[C@H](C)[C@H](NC(=O)CC(O)C(CC(C)C)NC(=O)[C@H](Cc1ccccc1)NC(=O)[C@H](Cc1ccccc1)NC(=O)[C@@H]1CCCN1C(=O)[C@H](Cc1c[nH]cn1)NC(=O)[C@@H]1CCCN1)C(=O)NC(=O)[C@@H](N)Cc1ccccc1 (stereo partly drawn) (H-PHPFF[X1]-X2)
> 1000 µM	–	CCC[C@H](NC(=O)[C@H](Cc1c[nH]cn1)NC(=O)[C@H](Cc1ccccc1)NC(=O)[C@@H]1CCCN1C(=O)[C@H](Cc1c[nH]cn1)NC(=O)[C@@H]1CCCN1)C(=O)N[C@H](C(=O)NC(=O)[C@@H](N)Cc1ccccc1)[C@@H](C)CC (H-PHPFH[Nva]-X2)
–	> 1 µM	CC[C@H](C)[C@H](NC(=O)C[C@H](O)[C@H](CC(C)C)NC(=O)[C@H](Cc1c[nH]cn1)NC(=O)[C@H](Cc1ccccc1)NC(=O)[C@@H]1CCCN1C(=O)[C@H](Cc1c[nH]cn1)NC(=O)[C@@H]1CCCN1)C(=O)N[C@@H](Cc1ccccc1)C(N)=O (H-PHPFH[Sta]IF-NH2)
0.03 µM	–	CC[C@H](C)[C@H](NC(=O)[C@H](CCCc1ccccc1)NC(=O)[C@H](Cc1c[nH]cn1)NC(=O)[C@H](Cc1ccccc1)NC(=O)[C@@H]1CCCN1C(=O)[C@H](Cc1c[nH]cn1)NC(=O)[C@@H]1CCCN1)C(=O)N[C@@H](Cc1ccccc1)C(N)=O (H-PHPFH[hhPhe]IF-NH2)
0.067 µM	–	CC[C@H](C)[C@H](NC(=O)[C@H](CCCc1ccccc1)NC(=O)[C@H](Cc1c[nH]cn1)NC(=O)[C@H](Cc1cn(C=O)c2ccccc12)NC(=O)[C@@H]1CCCN1)C(=O)N[C@@H](Cc1ccccc1)C(N)=O (H-PW(For)H[hhPhe]IF-NH2)
0.24 µM	–	CC[C@H](C)[C@H](NC(=O)[C@H](CCCc1ccccc1)NC(=O)[C@H](Cc1c[nH]cn1)NC(=O)[C@H](Cc1cn(C=O)c2ccccc12)NC(=O)[C@@H]1CCCN1)C(=O)N[C@@H](Cc1cn(C=O)c2ccccc12)C(N)=O (H-PW(For)H[hhPhe]IW(For)-NH2)
0.027 µM	–	CC[C@H](C)[C@H](NC(=O)[C@H](CCCc1ccccc1)NC(=O)[C@H](Cc1c[nH]cn1)NC(=O)[C@H](Cc1ccccc1)NC(=O)[C@@H]1CCCN1C(=O)[C@H](Cc1cn(C=O)c2ccccc12)NC(=O)[C@@H]1CCCN1)C(=O)N[C@@H](Cc1cn(C=O)c2ccccc12)C(N)=O (H-PW(For)PFH[hhPhe]IW(For)-NH2)
0.049 µM	–	CC[C@H](C)[C@H](NC(=O)[C@H](CCCc1ccccc1)NC(=O)[C@H](Cc1c[nH]cn1)NC(=O)[C@H](Cc1cn(C=O)c2ccccc12)NC(=O)[C@@H]1CCCN1C(=O)[C@H](Cc1cn(C=O)c2ccccc12)NC(=O)[C@@H]1CCCN1)C(=O)N[C@@H](Cc1cn(C=O)c2ccccc12)C(N)=O (H-PW(For)PW(For)H[hhPhe]IW(For)-NH2)
100 µM	–	H-PFHFFVYK-NH2
200 µM	–	H-PHPFRFFVYK-OH
